Reference: ChEMBL document CHEMBL5058577, “EUbOPEN Chemogenomics Library 2 (Multiplex)” (2022)

Test system: HEK-293T
Experiment: Multiplex assay against HEK293T
Format: toxicity, cell-based
Conditions: human
Procedure, shortened: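 Imaging took place on a CQ1 microscope at 37°C and 5% CO2 once compound had been added to live cells stained at seeding with Hoechst33342, BioTracker Green Microtubule Cytoskeleton Dye, MitoTracker Red and Annexin V Alexa Fluor 680. CellPathfinder machine-learning gating classed cells as Hoechst high-intensity objects or normal cells, classed normal cells as having healthy, pyknosed or fragmented nuclei, and classed pyknosed cells as mitotic or apoptotic. Tubulin, mitochondrial-mass and membrane-permeability phenotypes are per cents of the healthy-nucleus cells.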

[1] = 12 h, 1 µM, compound concentration 1 uM, replicate 1
[2] = 12 h, 1 µM, compound concentration 1 uM, replicate 2
[3] = 12 h, 10 µM, compound concentration 10 uM, replicate 1
[4] = 12 h, 10 µM, compound concentration 10 uM, replicate 2
[5] = 24 h, 1 µM, compound concentration 1 uM, replicate 1
[6] = 24 h, 1 µM, compound concentration 1 uM, replicate 2
[7] = 24 h, 10 µM, compound concentration 10 uM, replicate 1
[8] = 24 h, 10 µM, compound concentration 10 uM, replicate 2
[9] = 48 h, 1 µM, compound concentration 1 uM, replicate 1
[10] = 48 h, 1 µM, compound concentration 1 uM, replicate 2
[11] = 48 h, 10 µM, compound concentration 10 uM, replicate 1
[12] = 48 h, 10 µM, compound concentration 10 uM, replicate 2

CCCC(CCC)C(=O)O [VALPROIC ACID]
Population Apoptotic (%) [1]: 39% | Population Fragmented Nuclei (%) [1]: 6% | Population Healthy Nuclei (%) [1]: 81% | Population Hoechst High Intensity Objects (%) [1]: 6% | Population Membrane Permeable-Phenotype (%) [1]: 0% | Population Mitochondria Different-Phenotype (%) [1]: 29% | Population Mitotic Cells (%) [1]: 60% | Population Normal (%) [1]: 93% | Population Pyknosed Nuclei (%) [1]: 12% | Population Tubulin-Different-Phenotype (%) [1]: 20% | Total Cell Count [1]: 513 | Population Apoptotic (%) [2]: 28% | Population Fragmented Nuclei (%) [2]: 5% | Population Healthy Nuclei (%) [2]: 79% | Population Hoechst High Intensity Objects (%) [2]: 5% | Population Mitochondria Different-Phenotype (%) [2]: 46% | Population Mitotic Cells (%) [2]: 71% | Population Normal (%) [2]: 94% | Population Pyknosed Nuclei (%) [2]: 15% | Population Tubulin-Different-Phenotype (%) [2]: 16% | Total Cell Count [2]: 367 | Population Apoptotic (%) [3]: 34% | Population Fragmented Nuclei (%) [3]: 6% | Population Healthy Nuclei (%) [3]: 82% | Population Hoechst High Intensity Objects (%) [3]: 6% | Population Membrane Permeable-Phenotype (%) [3]: 0% | Population Mitochondria Different-Phenotype (%) [3]: 40% | Population Mitotic Cells (%) [3]: 66% | Population Normal (%) [3]: 93% | Population Pyknosed Nuclei (%) [3]: 11% | Population Tubulin-Different-Phenotype (%) [3]: 26% | Total Cell Count [3]: 455 | Population Apoptotic (%) [4]: 44% | Population Fragmented Nuclei (%) [4]: 7% | Population Healthy Nuclei (%) [4]: 81% | Population Mitochondria Different-Phenotype (%) [4]: 49% | Population Mitotic Cells (%) [4]: 55% | Population Tubulin-Different-Phenotype (%) [4]: 20% | Total Cell Count [4]: 446 | Population Apoptotic (%) [5]: 28% | Population Fragmented Nuclei (%) [5]: 8% | Population Healthy Nuclei (%) [5]: 78% | Population Hoechst High Intensity Objects (%) [5]: 4% | Population Membrane Permeable-Phenotype (%) [5]: 1% | Population Mitochondria Different-Phenotype (%) [5]: 22% | Population Mitotic Cells (%) [5]: 71% | Population Normal (%) [5]: 95% | Population Pyknosed Nuclei (%) [5]: 12% | Population Tubulin-Different-Phenotype (%) [5]: 16% | Total Cell Count [5]: 663 | Population Apoptotic (%) [6]: 45% | Population Fragmented Nuclei (%) [6]: 6% | Population Healthy Nuclei (%) [6]: 83% | Population Membrane Permeable-Phenotype (%) [6]: 0% | Population Mitochondria Different-Phenotype (%) [6]: 26% | Population Mitotic Cells (%) [6]: 54% | Population Pyknosed Nuclei (%) [6]: 9% | Population Tubulin-Different-Phenotype (%) [6]: 10% | Total Cell Count [6]: 469 | Population Apoptotic (%) [7]: 28% | Population Fragmented Nuclei (%) [7]: 9% | Population Healthy Nuclei (%) [7]: 81% | Population Hoechst High Intensity Objects (%) [7]: 4% | Population Membrane Permeable-Phenotype (%) [7]: 0% | Population Mitochondria Different-Phenotype (%) [7]: 16% | Population Mitotic Cells (%) [7]: 71% | Population Normal (%) [7]: 95% | Population Pyknosed Nuclei (%) [7]: 9% | Population Tubulin-Different-Phenotype (%) [7]: 15% | Total Cell Count [7]: 649 | Population Apoptotic (%) [8]: 23% | Population Fragmented Nuclei (%) [8]: 8% | Population Healthy Nuclei (%) [8]: 86% | Population Hoechst High Intensity Objects (%) [8]: 3% | Population Mitochondria Different-Phenotype (%) [8]: 30% | Population Mitotic Cells (%) [8]: 76% | Population Normal (%) [8]: 96% | Population Pyknosed Nuclei (%) [8]: 5% | Population Tubulin-Different-Phenotype (%) [8]: 11% | Total Cell Count [8]: 593 | Population Apoptotic (%) [9]: 19% | Population Fragmented Nuclei (%) [9]: 14% | Population Healthy Nuclei (%) [9]: 78% | Population Hoechst High Intensity Objects (%) [9]: 2% | Population Membrane Permeable-Phenotype (%) [9]: 3% | Population Mitochondria Different-Phenotype (%) [9]: 11% | Population Mitotic Cells (%) [9]: 80% | Population Normal (%) [9]: 97% | Population Pyknosed Nuclei (%) [9]: 6% | Population Tubulin-Different-Phenotype (%) [9]: 9% | Total Cell Count [9]: 1112 | Population Apoptotic (%) [10]: 36% | Population Fragmented Nuclei (%) [10]: 10% | Population Healthy Nuclei (%) [10]: 81% | Population Hoechst High Intensity Objects (%) [10]: 3% | Population Membrane Permeable-Phenotype (%) [10]: 1% | Population Mitochondria Different-Phenotype (%) [10]: 17% | Population Mitotic Cells (%) [10]: 63% | Population Normal (%) [10]: 96% | Population Pyknosed Nuclei (%) [10]: 8% | Population Tubulin-Different-Phenotype (%) [10]: 10% | Total Cell Count [10]: 700 | Population Apoptotic (%) [11]: 21% | Population Fragmented Nuclei (%) [11]: 15% | Population Healthy Nuclei (%) [11]: 79% | Population Hoechst High Intensity Objects (%) [11]: 3% | Population Membrane Permeable-Phenotype (%) [11]: 1% | Population Mitochondria Different-Phenotype (%) [11]: 11% | Population Mitotic Cells (%) [11]: 78% | Population Normal (%) [11]: 96% | Population Pyknosed Nuclei (%) [11]: 5% | Population Tubulin-Different-Phenotype (%) [11]: 9% | Total Cell Count [11]: 1088 | Population Apoptotic (%) [12]: 27% | Population Fragmented Nuclei (%) [12]: 13% | Population Healthy Nuclei (%) [12]: 82% | Population Hoechst High Intensity Objects (%) [12]: 1% | Population Membrane Permeable-Phenotype (%) [12]: 2% | Population Mitochondria Different-Phenotype (%) [12]: 12% | Population Mitotic Cells (%) [12]: 72% | Population Normal (%) [12]: 98% | Population Pyknosed Nuclei (%) [12]: 4% | Population Tubulin-Different-Phenotype (%) [12]: 6% | Total Cell Count [12]: 947
